In ChEMBL document CHEMBL5653631, “A Potent and Selective ULK1 Inhibitor Suppresses Autophagy and Sensitizes Cancer Cells to Nutrient Stress” (iScience, 2018):

How the values were obtained:
[1] = molecular target: T1, Ephrin type-B receptor 4 (Homo sapiens) (UniProt P54760); experiment: Inhibition of human recombinant EphB4 at 40 nM in presence of ATP by radiometric assay relative to control
T1 sequence (whole entry): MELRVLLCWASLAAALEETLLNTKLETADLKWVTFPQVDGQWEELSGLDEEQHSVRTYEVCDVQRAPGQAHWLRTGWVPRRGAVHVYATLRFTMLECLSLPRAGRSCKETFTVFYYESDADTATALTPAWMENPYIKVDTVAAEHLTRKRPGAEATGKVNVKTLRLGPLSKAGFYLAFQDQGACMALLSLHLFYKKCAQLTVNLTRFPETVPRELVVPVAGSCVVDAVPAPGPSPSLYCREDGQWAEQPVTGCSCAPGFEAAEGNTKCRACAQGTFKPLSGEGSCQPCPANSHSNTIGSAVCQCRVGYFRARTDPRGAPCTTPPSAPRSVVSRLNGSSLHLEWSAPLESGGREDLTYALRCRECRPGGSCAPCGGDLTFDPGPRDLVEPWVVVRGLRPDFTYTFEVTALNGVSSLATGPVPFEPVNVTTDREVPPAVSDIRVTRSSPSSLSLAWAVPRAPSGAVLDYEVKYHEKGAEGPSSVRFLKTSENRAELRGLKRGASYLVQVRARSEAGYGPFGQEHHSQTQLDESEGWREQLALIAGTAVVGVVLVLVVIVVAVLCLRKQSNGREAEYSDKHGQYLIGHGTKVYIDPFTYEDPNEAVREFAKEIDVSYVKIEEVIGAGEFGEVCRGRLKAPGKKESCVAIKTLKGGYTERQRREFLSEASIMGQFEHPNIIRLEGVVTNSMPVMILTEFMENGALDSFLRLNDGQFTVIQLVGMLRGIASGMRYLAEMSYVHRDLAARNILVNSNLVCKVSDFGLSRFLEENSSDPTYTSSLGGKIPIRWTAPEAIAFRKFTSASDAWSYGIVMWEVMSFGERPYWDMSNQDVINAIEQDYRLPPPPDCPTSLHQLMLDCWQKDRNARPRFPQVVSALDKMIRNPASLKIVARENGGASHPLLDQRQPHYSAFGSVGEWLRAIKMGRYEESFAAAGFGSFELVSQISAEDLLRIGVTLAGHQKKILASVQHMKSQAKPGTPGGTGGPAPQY

[2] = molecular target: Tyrosine-protein kinase Lyn (Homo sapiens) (UniProt P07948); experiment: Inhibition of human recombinant LYN at 40 nM in presence of ATP by radiometric assay relative to control
[3] = molecular target: Serine/threonine-protein kinase 25 (Homo sapiens) (UniProt O00506); experiment: Inhibition of human recombinant YSK1 at 40 nM related to control ULK1
[4] = molecular target: T2, TGF-beta receptor type-1 (Homo sapiens) (UniProt P36897); experiment: Inhibition of human recombinant TGFbR1 at 15 nM in presence of ATP by radiometric assay relative to control
T2 sequence (whole entry): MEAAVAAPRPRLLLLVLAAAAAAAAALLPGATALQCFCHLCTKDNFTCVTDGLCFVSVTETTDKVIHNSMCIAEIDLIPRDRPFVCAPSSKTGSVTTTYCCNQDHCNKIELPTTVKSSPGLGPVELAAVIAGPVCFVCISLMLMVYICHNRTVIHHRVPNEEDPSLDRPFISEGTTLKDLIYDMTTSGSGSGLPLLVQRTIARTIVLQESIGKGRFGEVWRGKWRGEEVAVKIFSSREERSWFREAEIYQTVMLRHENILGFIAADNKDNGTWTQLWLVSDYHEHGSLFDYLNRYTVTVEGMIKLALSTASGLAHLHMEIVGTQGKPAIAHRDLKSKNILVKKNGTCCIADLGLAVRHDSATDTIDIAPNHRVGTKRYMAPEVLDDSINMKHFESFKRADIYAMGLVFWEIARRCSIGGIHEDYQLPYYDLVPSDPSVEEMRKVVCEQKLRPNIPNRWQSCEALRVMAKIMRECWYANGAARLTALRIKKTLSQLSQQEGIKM

[5] = molecular target: RAC-gamma serine/threonine-protein kinase (Homo sapiens) (UniProt Q9Y243); experiment: Inhibition of human recombinant AKT3 at 15 nM related to control ULK1
[6] = molecular target: Casein kinase I isoform gamma-2 (Homo sapiens) (UniProt P78368); experiment: Inhibition of human recombinant CK1g2 at 15 nM related to control ULK1
[7] = molecular target: Mitogen-activated protein kinase 9 (Homo sapiens) (UniProt P45984); experiment: Inhibition of human recombinant JNK2 at 15 nM in presence of ATP by radiometric assay relative to control
[8] = molecular target: NT-3 growth factor receptor (Homo sapiens) (UniProt Q16288); experiment: Inhibition of human recombinant TRKC at 15 nM in presence of ATP by radiometric assay relative to control
[9] = molecular target: Proto-oncogene tyrosine-protein kinase ROS (Homo sapiens) (UniProt P08922); experiment: Inhibition of human recombinant ROS at 500 nM related to control ULK1
[10] = molecular target: T1, Ephrin type-B receptor 4 (Homo sapiens); experiment: Inhibition of human recombinant EphB4 at 500 nM related to control ULK1
[11] = molecular target: Glycogen synthase kinase-3 alpha (Homo sapiens) (UniProt P49840); experiment: Inhibition of human recombinant GSK3A at 500 nM in presence of ATP by radiometric assay relative to control
[12] = molecular target: Serine/threonine-protein kinase 32A (Homo sapiens) (UniProt Q8WU08); experiment: Inhibition of human recombinant YANK1 at 500 nM related to control ULK1
[13] = molecular target: Tyrosine-protein kinase HCK (Homo sapiens) (UniProt P08631); experiment: Inhibition of human recombinant HCK at 500 nM in presence of ATP by radiometric assay relative to control
[14] = molecular target: Vascular endothelial growth factor receptor 1 (Homo sapiens) (UniProt P17948); experiment: Inhibition of human recombinant FLT1 at 500 nM related to control ULK1
[15] = molecular target: Dual specificity protein kinase CLK1 (Homo sapiens) (UniProt P49759); experiment: Inhibition of human recombinant CLK1 at 500 nM in presence of ATP by radiometric assay relative to control
[16] = molecular target: Leukocyte tyrosine kinase receptor (Homo sapiens) (UniProt P29376); experiment: Inhibition of human recombinant LTK at 500 nM related to control ULK1
[17] = molecular target: ALK tyrosine kinase receptor (Homo sapiens) (UniProt Q9UM73); experiment: Inhibition of human recombinant ALK at 500 nM in presence of ATP by radiometric assay relative to control
Procedure, shortened: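 Panel of 327 recombinant human kinases in radiometric activity assays, each screened in duplicate at a single inhibitor concentration; percent activity remaining relative to vehicle control, percent inhibition taken as 100 minus activity remaining.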

[18] = molecular target: Protein kinase C gamma type (Homo sapiens) (UniProt P05129); experiment: Inhibition of human recombinant PKCg at 500 nM related to control ULK1
Homo sapiens = species on record: Homo sapiens; experiment: Inhibition of human recombinant ABL at 500 nM related to control ULK1
[19] = molecular target: Ephrin type-A receptor 5 (Homo sapiens) (UniProt P54756); experiment: Inhibition of human recombinant EphA5 at 500 nM related to control ULK1
Ephrin type-A receptor 5 (Homo sapiens), sequence (P54756 whole entry): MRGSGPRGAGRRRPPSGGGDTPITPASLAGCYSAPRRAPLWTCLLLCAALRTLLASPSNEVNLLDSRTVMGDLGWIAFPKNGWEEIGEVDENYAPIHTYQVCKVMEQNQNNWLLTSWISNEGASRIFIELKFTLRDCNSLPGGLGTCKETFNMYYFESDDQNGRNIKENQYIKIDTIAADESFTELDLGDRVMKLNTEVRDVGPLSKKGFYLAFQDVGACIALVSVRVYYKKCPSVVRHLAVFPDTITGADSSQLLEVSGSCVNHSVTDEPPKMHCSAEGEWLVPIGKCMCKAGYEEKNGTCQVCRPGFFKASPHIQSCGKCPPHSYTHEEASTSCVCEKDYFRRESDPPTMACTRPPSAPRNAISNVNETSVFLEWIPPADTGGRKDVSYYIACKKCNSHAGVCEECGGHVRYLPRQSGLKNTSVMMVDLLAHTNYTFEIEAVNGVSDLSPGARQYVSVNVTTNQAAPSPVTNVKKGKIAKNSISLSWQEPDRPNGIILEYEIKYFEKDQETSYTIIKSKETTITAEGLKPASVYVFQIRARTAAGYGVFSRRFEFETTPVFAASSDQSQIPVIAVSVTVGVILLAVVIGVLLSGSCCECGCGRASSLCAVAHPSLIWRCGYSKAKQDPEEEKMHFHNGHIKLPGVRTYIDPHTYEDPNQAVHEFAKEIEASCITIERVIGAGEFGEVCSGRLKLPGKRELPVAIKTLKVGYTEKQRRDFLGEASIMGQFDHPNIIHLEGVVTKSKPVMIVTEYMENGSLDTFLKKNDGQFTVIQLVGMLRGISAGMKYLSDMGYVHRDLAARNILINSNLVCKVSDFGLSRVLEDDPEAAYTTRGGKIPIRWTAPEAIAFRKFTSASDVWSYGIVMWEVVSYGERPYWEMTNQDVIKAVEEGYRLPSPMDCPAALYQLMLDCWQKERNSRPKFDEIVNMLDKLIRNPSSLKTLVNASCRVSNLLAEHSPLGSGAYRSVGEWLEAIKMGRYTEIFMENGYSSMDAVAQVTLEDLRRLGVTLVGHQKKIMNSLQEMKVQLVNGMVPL

Serine/threonine-protein kinase 25 (Homo sapiens), sequence (O00506 whole entry, looked up): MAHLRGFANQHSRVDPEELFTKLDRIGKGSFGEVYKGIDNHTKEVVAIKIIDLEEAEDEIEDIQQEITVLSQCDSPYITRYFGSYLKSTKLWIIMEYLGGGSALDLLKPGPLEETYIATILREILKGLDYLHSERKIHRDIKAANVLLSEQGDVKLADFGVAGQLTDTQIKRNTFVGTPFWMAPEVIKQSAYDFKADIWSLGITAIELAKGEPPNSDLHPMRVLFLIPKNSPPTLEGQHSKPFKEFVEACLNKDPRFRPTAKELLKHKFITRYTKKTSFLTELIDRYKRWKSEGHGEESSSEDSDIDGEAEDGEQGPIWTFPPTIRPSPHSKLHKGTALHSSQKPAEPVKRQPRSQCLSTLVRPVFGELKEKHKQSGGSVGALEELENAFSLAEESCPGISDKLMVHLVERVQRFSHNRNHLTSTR
Mitogen-activated protein kinase 9 (Homo sapiens), sequence (P45984 whole entry, looked up): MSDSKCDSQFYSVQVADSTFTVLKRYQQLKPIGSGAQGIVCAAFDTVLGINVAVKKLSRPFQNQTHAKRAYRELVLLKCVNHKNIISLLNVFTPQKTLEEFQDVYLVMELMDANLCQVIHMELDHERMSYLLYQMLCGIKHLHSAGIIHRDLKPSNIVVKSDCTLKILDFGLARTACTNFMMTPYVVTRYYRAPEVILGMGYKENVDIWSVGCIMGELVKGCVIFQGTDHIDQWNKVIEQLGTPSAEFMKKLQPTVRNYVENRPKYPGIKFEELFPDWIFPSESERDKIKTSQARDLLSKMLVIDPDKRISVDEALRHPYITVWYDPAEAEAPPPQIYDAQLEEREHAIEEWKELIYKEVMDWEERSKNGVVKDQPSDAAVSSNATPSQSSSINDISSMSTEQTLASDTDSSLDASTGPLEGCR
Proto-oncogene tyrosine-protein kinase ROS (Homo sapiens), sequence (P08922 whole entry): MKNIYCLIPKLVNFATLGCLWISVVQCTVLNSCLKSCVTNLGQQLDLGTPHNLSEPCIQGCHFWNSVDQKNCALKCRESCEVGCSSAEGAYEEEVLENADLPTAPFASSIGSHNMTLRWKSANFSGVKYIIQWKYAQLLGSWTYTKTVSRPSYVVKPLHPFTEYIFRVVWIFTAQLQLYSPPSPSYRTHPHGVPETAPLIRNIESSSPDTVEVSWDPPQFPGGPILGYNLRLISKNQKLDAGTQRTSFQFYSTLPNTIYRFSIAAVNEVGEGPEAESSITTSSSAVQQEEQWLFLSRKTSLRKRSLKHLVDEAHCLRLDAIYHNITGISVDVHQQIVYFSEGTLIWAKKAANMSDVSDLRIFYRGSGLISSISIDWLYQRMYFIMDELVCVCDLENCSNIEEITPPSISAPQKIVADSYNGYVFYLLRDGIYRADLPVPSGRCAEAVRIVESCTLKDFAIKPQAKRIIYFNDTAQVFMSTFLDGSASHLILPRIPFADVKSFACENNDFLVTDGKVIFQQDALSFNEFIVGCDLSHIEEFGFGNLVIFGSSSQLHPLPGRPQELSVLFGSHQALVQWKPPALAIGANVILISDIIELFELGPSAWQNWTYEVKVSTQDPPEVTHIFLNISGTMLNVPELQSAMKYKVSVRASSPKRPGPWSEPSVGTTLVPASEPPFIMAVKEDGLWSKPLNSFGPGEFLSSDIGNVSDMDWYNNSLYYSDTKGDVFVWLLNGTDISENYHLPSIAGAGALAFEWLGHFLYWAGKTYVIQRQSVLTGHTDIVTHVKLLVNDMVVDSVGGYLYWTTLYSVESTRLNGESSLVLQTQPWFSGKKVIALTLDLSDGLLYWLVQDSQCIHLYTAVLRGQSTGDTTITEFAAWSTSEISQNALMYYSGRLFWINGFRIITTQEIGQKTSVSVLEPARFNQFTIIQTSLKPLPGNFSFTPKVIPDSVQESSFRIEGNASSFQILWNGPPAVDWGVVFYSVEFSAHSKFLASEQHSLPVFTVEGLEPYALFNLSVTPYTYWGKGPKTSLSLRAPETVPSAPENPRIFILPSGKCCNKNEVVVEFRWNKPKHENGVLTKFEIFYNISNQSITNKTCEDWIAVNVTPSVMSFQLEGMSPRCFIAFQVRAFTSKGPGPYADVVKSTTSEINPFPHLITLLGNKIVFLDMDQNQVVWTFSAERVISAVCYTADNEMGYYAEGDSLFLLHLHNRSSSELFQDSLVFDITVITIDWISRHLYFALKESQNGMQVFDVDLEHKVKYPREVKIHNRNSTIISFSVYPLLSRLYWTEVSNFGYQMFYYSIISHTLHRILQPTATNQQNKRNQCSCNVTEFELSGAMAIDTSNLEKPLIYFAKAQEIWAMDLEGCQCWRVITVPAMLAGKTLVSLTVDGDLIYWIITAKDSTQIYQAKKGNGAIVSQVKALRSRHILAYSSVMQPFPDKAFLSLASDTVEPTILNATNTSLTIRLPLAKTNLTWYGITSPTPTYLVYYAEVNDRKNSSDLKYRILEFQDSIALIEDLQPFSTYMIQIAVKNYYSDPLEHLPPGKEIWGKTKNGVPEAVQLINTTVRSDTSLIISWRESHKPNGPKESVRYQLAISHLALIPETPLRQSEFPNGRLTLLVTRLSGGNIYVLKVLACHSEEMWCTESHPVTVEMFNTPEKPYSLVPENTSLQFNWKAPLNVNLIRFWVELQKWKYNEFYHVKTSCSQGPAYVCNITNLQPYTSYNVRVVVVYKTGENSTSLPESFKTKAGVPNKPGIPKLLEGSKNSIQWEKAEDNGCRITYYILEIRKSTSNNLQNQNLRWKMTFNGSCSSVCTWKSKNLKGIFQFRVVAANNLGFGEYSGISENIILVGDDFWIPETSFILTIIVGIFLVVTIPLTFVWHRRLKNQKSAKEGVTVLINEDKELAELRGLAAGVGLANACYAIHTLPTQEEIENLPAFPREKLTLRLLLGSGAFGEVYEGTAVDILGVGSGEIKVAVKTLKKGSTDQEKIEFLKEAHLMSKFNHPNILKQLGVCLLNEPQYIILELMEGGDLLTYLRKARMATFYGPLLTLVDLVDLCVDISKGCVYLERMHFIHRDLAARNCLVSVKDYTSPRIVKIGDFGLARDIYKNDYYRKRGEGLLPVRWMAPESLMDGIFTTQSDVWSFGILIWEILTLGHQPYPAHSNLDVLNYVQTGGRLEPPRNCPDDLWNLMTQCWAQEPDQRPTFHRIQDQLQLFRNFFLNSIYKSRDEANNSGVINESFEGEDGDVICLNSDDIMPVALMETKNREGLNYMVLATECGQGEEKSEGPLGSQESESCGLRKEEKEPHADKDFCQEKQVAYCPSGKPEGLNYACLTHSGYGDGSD

## O=C(N[C@@H](C1CC1)C(F)(F)F)c1cc(-c2cnn3cc(-c4ccc(F)cc4)cnc23)cs1
[1]
  inhibition: 0%
[2]
  inhibition: 18%
[3]
  fold change (FC): 0

## CC(C)[C@H](NC(=O)c1cc(-c2cnn3cc(-c4ccc(OCCN5CCCCC5)cc4)cnc23)cs1)C(F)(F)F
[4]
  inhibition: 4%
[5]
  fold change (FC): 0.09
[6]
  fold change (FC): 0
[7]
  inhibition: 0%
[8]
  inhibition: 0%

## CNC(=O)c1ccccc1Oc1nc(Nc2cc(OC)c(OC)c(OC)c2)ncc1Br
[9]
  fold change (FC): 0
[10]
  fold change (FC): 0
[11]
  inhibition: 0%
[12]
  fold change (FC): 0
[13]
  inhibition: 17%
[14]
  fold change (FC): 0.03
[15]
  inhibition: 5%
[16]
  fold change (FC): 0.04
[17]
  inhibition: 0%
[18]
  fold change (FC): 0.12
Homo sapiens
  fold change (FC): 0.19
[19]
  fold change (FC): 0.26
